Consider six compounds from ChEMBL document CHEMBL4425191, “Design, synthesis and biological evaluation of photoaffinity probes of antiangiogenic homoisoflavonoids” (2016).

For orientation: GI50 means the concentration at which growth is held to half of that of the control. Read a low GI50 as greater sensitivity of the cells.

Common to all, as to format: functional
Test [1] can be described thus: Antiproliferative activity against human HREC cells after 48 hrs by alamar blue based fluorescence assay. The essentials: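 Human retinal microvascular endothelial cells at passages 5–8, 2,500 per well, rested 24 h, then given test compound (0.5 nM–500 µM) for 48 h. Proliferation was read by alamarBlue 4 h after addition (ex 560, em 590 nm) and dose-response fitted against DMSO control. GI50 <100 µM was recorded only if ≥50% reduction occurred at the highest concentration.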
For orientation: Resazurin is reduced to fluorescent resorufin, in cell work by metabolically active cells.

The test system of test [2] is HUVEC. Description: Antiproliferative activity against human HUVEC cells after 48 hrs by alamar blue based fluorescence assay. The essentials:
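HUVECs, passages 5–8, cultured in EGM-2 (EBM plus growth-factor bullet kit, 2% FBS). 2,500 cells were seeded 24 h, then incubated 48 h with compound at 0.5 nM–500 µM. alamarBlue was added and fluorescence read 4 h later at 560/590 nm; curves were fitted versus DMSO. GI50 <100 µM was listed only for ≥50% reduction at the top dose.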

Test [3] in a line: Antiproliferative activity against human 92-1 cells after 48 hrs by alamar blue based fluorescence assay.
Test [4] has as its system Y79. Nature of the test: Antiproliferative activity against human Y79 cells after 48 hrs by alamar blue based fluorescence assay. The following applies: Y79, 48 h.
Test [5] relates to ARPE-19. Description: Antiproliferative activity against human ARPE19 cells after 48 hrs by alamar blue based fluorescence assay. The following applies: ARPE-19, 48 h. The essentials: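 ARPE19 cells grown in Ham's F-10 with 10% FBS and 1% pen-strep; 2,500 cells/well settled 24 h, then 48 h compound treatment over 0.5 nM–500 µM. alamarBlue fluorescence (560/590 nm) was read after 4 h; curves were fitted relative to DMSO. GI50 <100 µM was reported only where the highest concentration cut cell number by ≥50%.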

`COc1ccc(CC2COc3cc(OC)c(OC)c(OC)c3C2=O)cc1NC(=O)[C@H](Cc1ccc(OCCCC(=O)O)cc1)NC(=O)OC(C)(C)C` (stereo not given in full): the GI50 in test [1] is 0.0079 µM; in test [2] it was 22 µM; in test [3], more than 100 µM; in test [4] it was more than 100 µM; in test [5], more than 100 µM.
Take `COc1ccc(CC2COc3cc(OCCCC(=O)NCCCOc4ccc(C(=O)c5ccc(OCc6cn(CCOCCOCCOCCNC(=O)CCCC[C@@H]7SC[C@@H]8NC(=O)N[C@@H]87)nn6)cc5)cc4)c(OC)c(OC)c3C2=O)cc1OC(=O)[C@H](Cc1ccccc1)NC(=O)OC(C)(C)C` (stereo not given in full): the GI50 in test [1] was 44 µM; in test [2], more than 100 µM; in test [3] it was more than 100 µM; in test [4], more than 100 µM; in test [5], more than 100 µM.
Take `COc1ccc(CC2COc3cc(OC)c(OC)c(OC)c3C2=O)cc1OCC(=O)NCCCOc1ccc(C(=O)c2ccc(OCc3cn(CCOCCOCCOCCNC(=O)CCCC[C@@H]4SC[C@@H]5NC(=O)N[C@@H]54)nn3)cc2)cc1` (stereo not given in full): the GI50 in test [1] was 0.072 µM; in test [2], more than 100 µM; in test [3], more than 100 µM; in test [4] it was more than 100 µM; in test [5], more than 100 µM.
For `COc1ccc(CC2COc3cc(OC)c(OC)c(OC)c3C2=O)cc1OC(=O)[C@H](Cc1ccc(OCC(=O)NCCCOc2ccc(C(=O)c3ccc(OCc4cn(CCOCCOCCOCCNC(=O)CCCC[C@@H]5SC[C@@H]6NC(=O)N[C@@H]65)nn4)cc3)cc2)cc1)NC(=O)OC(C)(C)C` (stereo not given in full), the GI50 in test [1] is 0.21 µM; in test [2] it was 0.44 µM; in test [3], more than 100 µM; in test [4], more than 100 µM; in test [5] it was more than 100 µM.
With `COc1ccc(CC2COc3cc(OC)c(OC)c(OC)c3C2=O)cc1OC(=O)[C@H](Cc1ccc(OCC(=O)O)cc1)NC(=O)OC(C)(C)C` (stereo not given in full), the GI50 in test [1] is 0.047 µM; in test [2], 0.012 µM; in test [3], more than 100 µM; in test [4] it was more than 100 µM; in test [5], more than 100 µM.
Regarding `COc1ccc(CC2COc3cc(OC)c(OC)c(OC)c3C2=O)cc1NC(=O)[C@H](Cc1ccc(OCCCC(=O)NCCCOc2ccc(C(=O)c3ccc(OCc4cn(CCOCCOCCOCCNC(=O)CCCC[C@@H]5SC[C@@H]6NC(=O)N[C@@H]65)nn4)cc3)cc2)cc1)NC(=O)OC(C)(C)C` (stereo not given in full), the GI50 in test [1] was 42 µM; in test [2], more than 100 µM; in test [3], more than 100 µM; in test [4], more than 100 µM; in test [5], more than 100 µM.
